Active and inactive are the calls of the source.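 The calls were made as follows, unless noted: active = visually confirmed hit in the image check and inhibition above 20%; inconclusive = visually confirmed hit but inhibition not above 20%; inactive = no visual hit in the image check.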
Experiments:
[1] = inhibitors of TNFa-induced NFkB p65 translocation, primary screen, imaging, HUVEC, MLSMR starter and 10KST1 sets (AID 438;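 active = inhibition above 20% together with a positive visual image hit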;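 also: compound added about 3h40 before a 20 min TNFalpha stimulation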;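 as to inhibition: signal is the nuclear over cytoplasmic p65 intensity ratio per well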); conditions: HUVEC TNFa-induced p65 nuclear translocation; cell count: measured here: nuclei count (cytotoxicity indicator), at 2.08 µM; inhibition: at 2 µM, stronger effect = higher value, 0% TNFa-plus-vehicle, 100% no-TNFa wells
[2] = inhibitors of E-selectin induction by TNFa, primary screen, imaging, HUVEC, immunofluorescence, MLSMR starter and 10KST1 sets (AID 487); conditions: HUVEC TNFalpha-induced E-selectin immunofluorescence imaging, at 2 µM; inhibition: stronger effect = higher value; nuclei count: measured here: cell number, toxicity;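 as to inhibition: signal is fraction of cell area covered by stained E-selectin grains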;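 as to nuclei count: 100% = median nuclei count of all wells on the same plate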
[3] = DUSP6 inhibitors restoring Erk phosphorylation by chemical complementation, primary imaging in DUSP6-transfected HeLa (AID 609;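 active = compounds giving at least 50% inhibition in the cell-based MKP-3 phosphatase rescue imaging test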;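 as to inhibition: phospho-Erk level distribution per well compared with pooled transfected vehicle control wells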); conditions: HeLa MKP-3 transfected, phospho-Erk imaging KS statistic, at 10 µM, cells stimulated with TPA for 15 min
[4] = biological target: Dual specificity protein phosphatase 6 (Homo sapiens) (UniProt Q16828); assay: as above; conditions: HeLa MKP-3 transfected, phospho-Erk imaging KS statistic; at 10 µM; stronger effect = higher value; cells stimulated with TPA for 15 min
Sequence of Dual specificity protein phosphatase 6 (Homo sapiens) (Q16828 whole entry, looked up): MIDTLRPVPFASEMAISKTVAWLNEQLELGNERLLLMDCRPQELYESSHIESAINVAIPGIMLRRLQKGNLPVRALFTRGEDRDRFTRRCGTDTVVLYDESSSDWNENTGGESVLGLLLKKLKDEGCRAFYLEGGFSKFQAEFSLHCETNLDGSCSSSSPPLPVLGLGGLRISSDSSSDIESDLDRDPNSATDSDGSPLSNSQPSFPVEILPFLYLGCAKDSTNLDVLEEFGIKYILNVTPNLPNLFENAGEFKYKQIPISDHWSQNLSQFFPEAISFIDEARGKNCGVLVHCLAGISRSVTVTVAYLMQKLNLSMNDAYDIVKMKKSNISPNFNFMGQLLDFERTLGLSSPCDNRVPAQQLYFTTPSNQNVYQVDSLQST

[5] = biological target: Voltage-gated potassium channel subunit beta-2 (Rattus norvegicus) (UniProt P62483); assay: KvBeta enzyme negative modulators, primary screen, biochemical, NADPH fluorescence (AID 622;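 active = fluorescence slope higher than the sample average by over 3 SD, cut at about -0.22 in these data, passing the limit was not always enough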;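 also: slope of raw intensity against log time taken from 70 to 1610 s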); conditions: recombinant KvBeta, 4-cyanobenzaldehyde reduction, at 10 µM, stronger effect = higher value
Sequence of Voltage-gated potassium channel subunit beta-2 (Rattus norvegicus) (P62483 whole entry, looked up): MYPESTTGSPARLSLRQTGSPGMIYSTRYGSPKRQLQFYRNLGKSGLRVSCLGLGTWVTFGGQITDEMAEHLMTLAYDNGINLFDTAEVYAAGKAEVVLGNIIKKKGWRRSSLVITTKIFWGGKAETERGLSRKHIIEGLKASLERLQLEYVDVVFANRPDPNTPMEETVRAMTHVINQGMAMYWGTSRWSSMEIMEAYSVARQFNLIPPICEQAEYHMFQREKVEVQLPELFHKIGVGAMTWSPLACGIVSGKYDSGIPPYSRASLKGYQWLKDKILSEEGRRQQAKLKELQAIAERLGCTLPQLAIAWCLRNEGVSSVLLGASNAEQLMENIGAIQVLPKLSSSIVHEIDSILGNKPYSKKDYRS

[6] = biological target: Voltage-gated potassium channel subunit beta-2 (Rattus norvegicus) (UniProt P62483); assay: KvBeta positive modulators, primary screen, biochemical, NADPH fluorescence (AID 623;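 active = NADPH fluorescence slope more negative than the mean of all samples by about 3 SD, 99.7% confidence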;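 also: fluorescence intensity change per second fitted from 20 to 320 s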); conditions: Recombinant KvBeta, NADPH fluorescence decrease slope, 10 min; at 10 µM; stronger effect = lower value
[7] = biological target: Muscarinic acetylcholine receptor M4 (Homo sapiens) (UniProt P08173); assay: compounds altering M4/GIRK thallium flux, either direction, primary screen, M4 allosteric agonist project, cell-based, HEK293 M4/GIRK, BTC-AM (AID 625;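 active = fluorescence slope after compound addition differing from the mean of all tested samples at 99.7% confidence, mostly higher but some lower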;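 also: thallium influx through GIRK channels coupled to M4 in HEK293 cells with BTC-AM dye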); conditions: at 10 µM, actives lie on both sides
Sequence of Muscarinic acetylcholine receptor M4 (Homo sapiens) (P08173 whole entry, looked up): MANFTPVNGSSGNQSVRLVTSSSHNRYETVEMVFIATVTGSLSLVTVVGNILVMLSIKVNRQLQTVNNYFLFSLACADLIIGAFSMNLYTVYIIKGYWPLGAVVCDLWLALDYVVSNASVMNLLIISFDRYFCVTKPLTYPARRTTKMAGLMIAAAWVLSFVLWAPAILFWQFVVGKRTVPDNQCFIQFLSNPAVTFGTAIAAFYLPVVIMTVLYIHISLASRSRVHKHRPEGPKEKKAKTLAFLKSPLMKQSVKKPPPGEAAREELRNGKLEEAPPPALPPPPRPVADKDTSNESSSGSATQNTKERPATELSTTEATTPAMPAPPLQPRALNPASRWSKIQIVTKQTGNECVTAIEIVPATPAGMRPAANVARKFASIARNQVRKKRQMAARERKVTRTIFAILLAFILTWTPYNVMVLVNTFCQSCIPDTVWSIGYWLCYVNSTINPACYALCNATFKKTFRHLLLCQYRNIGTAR
Procedure, shortened: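 Assay system: HEK293 cells with M4 receptor and GIRK channels / Controls: carbachol and DMSO controls / Schedule: 1 h dye loading, 2 min kinetic read / Technique: kinetic fluorescence with BTC-AM dye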

[8] = inhibitors of larval lipid processing in zebrafish, primary screen, whole organism, PED6 fluorescence, gall bladder and intestine (AID 686;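 active = a full or partial loss of lipid-probe fluorescence in the fish gall bladder, intestine or both, judged by eye; inactive = no fluorescence loss, or compound toxic to the fish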;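 also: larvae 5 to 7 days old with five fish per well; signal comes from phospholipase A2 cleavage of quenched PED6 carried via bile; overnight exposure to compound and PED6 before scoring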); conditions: Zebrafish larvae PED6 lipid processing, fluorescence scoring; screened at 20 µM (by protocol)
Procedure, shortened: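 Doses: 20 µM single dose. Test system: live zebrafish larvae aged 5-7 days, whole organism. Quantity: five larvae per well. Measured by: By-eye fluorescence microscopy. Reagent: ingested quenched lipid PED6 at 100 nM. Read-out: visual per-well fluorescence inhibition score. Times: overnight exposure of larvae to compound plus PED6.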

[9] = inhibitors of Chlamydomonas gravitaxis, primary screen, whole organism, Chlamydomonas reinhardtii, WT vs cilia-less mutant, absorbance, 96-well (AID 463189;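 active = inhibition at or above 50% relative to wild type and mutant plate controls; inactive = inhibition below 50%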;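 also: 0% = wild type cc124 cells in DMSO and 100% = ciliumless bld1 mutant cells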); conditions: OD600 absorbance, 2 days, at 10 µM, stronger effect = higher value
[10] = measured here: cell density z-score
[11] = measured here: nuclear c-Myc green intensity z-score
[12] = measured here: nuclear pErk red intensity z-score, stronger effect = higher value

Compound	cell count [1]	inhibition [1]	inhibition [2]	nuclei count [2]	z-score [3, 10]	z-score [3, 11]	z-score [3, 12]	inhibition [4]	fluorescence slope [5]	NADPH fluorescence slope [6]	fluorescence slope [7]	outcome [8]	inhibition [9]
CCN(CC)CCCN1C(=O)C(=O)/C(=C(/O)c2ccc(OC)cc2)C1c1ccco1 (configuration not stated)	651	-11.9% (inactive)	43.5% (inactive)	185%	0.516	0.587	0.462	-0.233% (inactive)	-0.471 (inactive)	-0.000107 (inactive)	0.0055 (inactive)	inactive	-7.38% (inactive)
CCN(CC)CCN1C(=O)C(=O)/C(=C(/O)c2c(C)[nH]c(C(=O)OC)c2C)C1c1cccc(OC)c1 (configuration not stated)	699	-1% (inactive)	-150% (inactive)	188%	-0.637	-0.455	-0.673	13.2% (inactive)	-0.445 (inactive)	-7.9e-05 (inactive)	0.0061 (inactive)	inactive	16.5% (inactive)
CC1N(O)C(c2ccc(Cl)cc2Cl)N(O)C1(C)C (configuration not stated)	482	1.9% (inactive)	-3.5% (inactive)	94.1%	-0.283	-1.5	1.54	7.93% (inactive)	-0.347 (inactive)	9.2e-07 (inactive)	0.00632 (inactive)	inactive	43.1% (inactive)
C/C(=N\O)C(=O)NCCCn1ccnc1	636	-10.8% (inactive)	26.6% (inactive)	94.5%	-0.252	0.0271	0.47	-0.233% (inactive)	-0.478 (inactive)	-0.000143 (inactive)	0.00635 (inactive)	inactive	-9.7% (inactive)
CCC(NC(=O)Nc1ncccc1C)(C(F)(F)F)C(F)(F)F	612	5.3% (inactive)	-36.6% (inactive)	104%	1.12	0.397	-1.61	20.2% (inactive)	-0.508 (inactive)	-1.7e-05 (inactive)	0.00598 (inactive)	inactive	35.4% (inactive)
CC1(C)CC(=O)C2=C(C1)OC(N)=C(C#N)C21C(=O)N(CN2CCOCC2)c2ccccc21 (configuration not stated)	371	-2.9% (inactive)	-122% (inactive)	138%	0.502	-1.1	-1.15	19.4% (inactive)	-0.479 (inactive)	-3.3e-05 (inactive)	0.00562 (inactive)	inactive	36.4% (inactive)
CCOC(=O)Cc1[nH]nc2c1C(c1cc(OC)ccc1OC)C(C#N)=C(N)O2 (configuration not stated)	591	-5.3% (inactive)	-13.2% (inactive)	140%	1.07	1.02	0.992	21% (inactive)	-0.503 (inactive)	-5.8e-05 (inactive)	0.00642 (inactive)	inactive	-4.63% (inactive)
COc1ccc(C2C(C(C)=O)=C(O)C(=O)N2c2nccs2)cc1OC (configuration not stated)	651	-8.9% (inactive)	-2.2% (inactive)	87.4%	-0.646	-0.662	-0.478	-7.67% (inactive)	-0.5 (inactive)	-0.000231 (inactive)	0.00821 (inactive)	inactive	-3.88% (inactive)
Cc1nnc(N2CCOCC2)c2ccccc12	590	-0.6% (inactive)	-63.6% (inactive)	148%	0.561	0.102	-1.27	1.63% (inactive)	-0.472 (inactive)	-0.000134 (inactive)	0.00562 (inactive)	inactive	14.9% (inactive)
COC(=O)CSc1nc(C)c(Oc2ccccc2)c(=O)[nH]1	726	7.2% (inactive)	-102% (inactive)	162%	-1.93	2.21	-0.257	-2.09% (inactive)	-0.424 (inactive)	-5.8e-05 (inactive)	0.00506 (inactive)	inactive	-8.15% (inactive)
C/C(=N\O)c1c(C)c2ccccc2n1C	553	-7.3% (inactive)	-33% (inactive)	155%	0.633	-0.875	0.794	11.9% (inactive)	-0.374 (inactive)	-3.2e-05 (inactive)	0.00461 (inactive)	inactive	15.1% (inactive)
N#Cc1nc(COc2ccc(Br)cc2)oc1NCCN1CCOCC1	510	-5.5% (inactive)	-38.7% (inactive)	169%	0.361	0.776	1.07	7.7% (inactive)	-0.432 (inactive)	-4.4e-05 (inactive)	0.00542 (inactive)	inactive	-13.6% (inactive)
N#C/C(C(=O)N1CCCCC1)=C1\Nc2ccccc2S1	649	6.4% (inactive)	-0.9% (inactive)	117%	-0.0253	-0.323	-0.359	1.63% (inactive)	-0.457 (inactive)	-6.2e-05 (inactive)	0.00412 (inactive)	inactive	15.7% (inactive)
COc1ccc(C2C(C#N)=C(N)Oc3cc(C)n(CCN4CCOCC4)c(=O)c32)cc1OC (configuration not stated)	520	-5.9% (inactive)	0.9% (inactive)	110%	-1.19	0.613	-1.48	-10.1% (inactive)	-0.468 (inactive)	-3.9e-05 (inactive)	0.00521 (inactive)	inactive	1.58% (inactive)
Cc1cc(=O)oc(C)c1C(=O)n1nc(C)c2c1C[C@@H]1[C@H]2C1(C)C	553	-3.8% (inactive)	-44.9% (inactive)	176%	0.489	0.72	-1.17	15.9% (inactive)	-0.403 (inactive)	-3.7e-05 (inactive)	0.00461 (inactive)	inactive	-9.72% (inactive)
COc1cc(N2CCCC2)c(OC)cc1/C=c1/sc2nc3ccccc3n2c1=O	499	-8.5% (inactive)	-137% (inactive)	155%	-1.29	0.0669	-0.774	39.3% (inactive)	-0.438 (inactive)	-3.3e-05 (inactive)	0.00712 (inactive)	inactive	3.75% (inactive)
CC(NC(=O)Nc1ncccn1)(C(F)(F)F)C(F)(F)F	705	-8.4% (inactive)	-9.7% (inactive)	107%	-2.34	2.27	-1.54	3.97% (inactive)	-0.481 (inactive)	-0.000112 (inactive)	0.00693 (inactive)	inactive	-10.4% (inactive)
C=CCOc1ccc(C2/C(=C(\O)c3ccc(F)cc3)C(=O)C(=O)N2CCCN(C)C)cc1 (configuration not stated)	672	-13.7% (inactive)	-142% (inactive)	172%	1.58	1.06	-0.378	4.25% (inactive)	-0.451 (inactive)	-4.3e-05 (inactive)	0.00492 (inactive)	inactive	14.7% (inactive)
CCOC(=O)NC(Nc1cc(C)on1)(C(F)(F)F)C(F)(F)F	705	-7.9% (inactive)	-70% (inactive)	169%	-0.319	1.98	0.812	-11.4% (inactive)	-0.465 (inactive)	-3.9e-05 (inactive)	0.00511 (inactive)	inactive	-3.89% (inactive)
CCCCCOc1ccc(C(=O)NCC(=O)NCC(=O)OCC)cc1	715	9.7% (inactive)	-113% (inactive)	150%	-0.426	-0.0633	-0.949	1.63% (inactive)	-0.417 (inactive)	-6e-05 (inactive)	0.00389 (inactive)	inactive	-5.95% (inactive)
O=C1c2ccccc2C(=O)N1c1ncccn1	500	-8.5% (inactive)	-89% (inactive)	138%	-0.519	-0.638	0.031	1.42% (inactive)	-0.454 (inactive)	-0.000107 (inactive)	0.00418 (inactive)	inactive	3.86% (inactive)
Cc1nc(N2CCN(C(=O)c3ccc(Cl)cc3)CC2)c(C#N)c2c1COC(C)(C)C2	522	8.1% (inactive)	7% (inactive)	95.8%	-0.225	-0.286	0.404	1.98% (inactive)	-0.335 (inactive)	-2.3e-05 (inactive)	0.00518 (inactive)	inactive	129% (active)
Cc1csc(SCCn2c(Br)nc3c2c(=O)[nH]c(=O)n3C)n1	541	-22.3% (inactive)	-35.3% (inactive)	180%	0.452	0.745	0.738	-12.6% (inactive)	-0.409 (inactive)	-4.5e-05 (inactive)	0.00514 (inactive)	inactive	31.8% (inactive)
COc1ccc(N2C(=O)C3C(C2=O)C2C=CC3C23CC3)c(OC)c1 (configuration not stated)	517	-4.2% (inactive)	41.1% (inactive)	197%	0.465	-0.843	1.05	11.9% (inactive)	-0.422 (inactive)	-4.3e-05 (inactive)	0.00475 (inactive)	inactive	24.5% (inactive)

Reference: PubChem BioAssay
